From ChEMBL document CHEMBL4513216, “Probing the Open Global Health Chemical Diversity Library for Multistage-Active Starting Points for Next-Generation Antimalarials” (ACS Infect Dis, 2020)

Assay: Toxicity liver stage against HepG2, at 10uM
Format: cell-based
Parameters: test concentration 10 uM, cell line HepG2-A16-CD81EGFP
Conditions: human, HepG2-A16-CD81EGFP cells; read-out: INHIBITION
Method in brief: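 Uninfected HepG2-A16-CD81EGFP cells, 3 × 10^3 per well, 1536-well, plated on prespotted compound at 10 μM final, parasite-free screening media added to match infected plates; puromycin 10 μM positive, DMSO 0.5% negative; run in parallel with 48 h PbLuc assay at 37 °C, 5% CO2; viability by CellTiter-Glo luminescence, normalized to controls.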

SMILES	cytotoxicity at 10 µM
Cc1cc(C)n(-c2ccc3nnc(C)n3n2)n1	17.8%
CCOc1ccc(C(=O)Nc2c(C)nc3cccc(C)n3c2=O)cc1	8.99%
COC(=O)CC(c1cccnc1)c1oc(C)cc(=O)c1O (centres undefined)	-0.191%
NC(=O)c1nc(CC(=O)Nc2cccc(C(F)(F)F)c2)no1	0.493%
O=S(=O)(NCC1(c2cccs2)CCOCC1)c1ccc2c(c1)OCCO2	-1.64%
CC(C)NC(=O)C1CCC2(CCNCC2)C1 (centres undefined)	7.18%
CC(=O)N1CCCC2(CCN(C(=O)c3nn(C)c4ccccc34)CC2)C1	2.26%
O=C(NCC1CC1)C1CCC2(CCN(C(=O)c3cccs3)CC2)O1 (centres undefined)	-0.979%
CCn1ncc2c1C(COC)CN(Cc1nccs1)C2 (centres undefined)	9.41%
CNC(=O)[C@H]1C[C@@H]2CN(C(=O)c3ccoc3)C[C@@H]2N1S(C)(=O)=O	-3.88%
O=C(Nc1ccccc1)C1CN(Cc2cccs2)CC12CCOCC2 (centres undefined)	3.09%
O=c1[nH]nc2c(S(=O)(=O)N3CCCCCC3)cccn12	2.1%
CCOC(=O)CC(c1ccc(OC)cc1)c1c(O)n[nH]c1C (centres undefined)	-0.244%
CC1=Nc2c(c(=O)[nH]n2C(C)C)C(c2cccs2)S1 (centres undefined)	3.67%
Cc1cnc2c(c1NCc1ccncc1)c(=O)n(C)c(=O)n2C	-10.7%
COCCN1C[C@@H]2CN(c3ncccn3)C[C@@H]2C1=O	-11.9%
CCn1nc(C)c2ncnc(NCCn3cccn3)c21	7.73%
COc1c(C(=O)NCc2cccnc2)nnn1Cc1ccc(C)cc1	11.8%
Cc1n[nH]c(C)c1CCC(=O)N1CCC(O)(CN2CCN(C)CC2)C1 (centres undefined)	-6.13%
Oc1cc(-c2ccsc2)nc(C2CCN(Cc3ccncc3)CC2)n1	-7.7%
Cc1cncnc1C1CCN(C(=O)CN(C)C)CC1	-7.91%

SMILES	cytotoxicity at 10 µM
Cn1cc(CN2CCCC(c3nc(O)cc(-c4cccs4)n3)C2)cn1 (centres undefined)	-5.89%
CCC1(CC)CC(=O)N(CC(O)c2ccc(F)cc2)C1=O (centres undefined)	-0.438%
CC(CN1CCOCC1)NC(=O)N1CCCC1 (centres undefined)	0.651%
COc1ccc(NCCC(=O)NCc2cccnc2N(C)C)cc1	-2.06%
CCNC(=O)NCc1ccc(-n2ccc(C(F)(F)F)n2)cc1	-4.7%
Cc1nc(C)c(C(C)NCc2c(C)nn(C)c2N(C)C)s1 (centres undefined)	-4.96%
O=C(NCC1(O)CCOCC1)c1ccn(-c2ccccc2F)n1	-0.636%
CSc1ccc(NC(=O)Cn2cc(N)cn2)cc1	0.14%
O=c1ccc(S(=O)(=O)N2CCCC2)cn1CC1CCCCO1 (centres undefined)	-0.983%
O=C(C1CC(c2ccccc2)=NO1)N1CCCCc2ccccc21 (centres undefined)	3.17%
CCc1nnc2n1CCN(C(=O)C(C)Oc1cccc(C#N)c1)C2 (centres undefined)	0.855%
CC(=O)NCCCNC(=O)N1CCN(c2cc(F)ccc2F)CC1	-5.14%
COc1ccccc1OCc1nc2cc3c(cc2c(=O)o1)OCCCO3	1.37%
O=C(NCC1CCC1)c1ccc(-n2ccnc2)nn1	2.18%
COc1cccc(CSc2nnc(C)n2CC(N)=O)c1	3.59%
CCC(C)(CNC(=O)Nc1nncs1)N1CCOCC1 (centres undefined)	-7.98%
CCN1CCOC(CNCc2ccc(OC)c(F)c2)C1 (centres undefined)	1.79%
CNC(=O)CCN1CCN(C(C)c2ccc(Cl)cc2)CC1 (centres undefined)	-0.82%
CCOC(=O)NC(CNC(=O)c1cc(Cl)ccn1)CC(C)C (centres undefined)	5.38%
CCC(COC)NC(=O)N1CCC(n2ccc(C(F)(F)F)n2)CC1 (centres undefined)	-12%
Cc1n[nH]cc1CNC(C(=O)N1CCCCC1)c1ccccc1 (centres undefined)	8.37%

SMILES	cytotoxicity at 10 µM
CCc1nc(C(=O)N2CC(C)CN(C)c3ccccc32)c[nH]1 (centres undefined)	-3.47%
CCCn1nnnc1COc1cc(OC)ccc1C(N)=O	-4.42%
CNS(=O)(=O)c1cc(C(=O)N(C)Cc2sccc2C)c(C)o1	-8.43%
CCn1ncc2c1NC(=O)C(C#N)C21CCCC1 (centres undefined)	-0.242%
CC(C)CCNC(=O)C(c1cccc(F)c1)N(C)C (centres undefined)	-5.77%
COC[C@@]12CC[C@@H](N3CCOCC3)C[C@H]1CCN(c1cnccn1)C2	4.76%
Cn1nnnc1SCCNC(=O)c1cccc2ccnn12	-59.1%
Cc1ncsc1CCn1ccnc1-c1cc2n(n1)CCCNC2	-0.434%
COc1cc(CN2CCCC2)ccc1OC12CCCN(CC1)C2 (centres undefined)	-2.87%
CN(Cc1ccccc1CN1CCCC1)C(=O)c1c(O)cccc1O	-5.84%
Cc1nc(C(=O)NCCS(=O)(=O)N2CCCC2)cs1	13.4%
CCn1c(CN(C)C)nnc1C1CCN(Cc2cnc(C)nc2)CC1	4.6%
Cc1ccc2c(c1)SCC(=O)N2CC(=O)N1CCCC1c1nccs1 (centres undefined)	12.4%
CCC(CO)N(Cc1ccco1)C(=O)c1ccccc1NC (centres undefined)	2.1%
CCN(Cc1cc(F)c(OC)c(Cl)c1)Cc1noc(CC(C)C)n1	-2.84%
Cc1ccccc1N1CCCN(C(=O)c2nn(C)cc2Cl)CC1	-4.78%
COc1ccc(-c2c[nH]c(C3CC(=O)N(CC(C)C)C3)n2)cc1 (centres undefined)	5.35%
O=C1CCNC(=O)N1CC(=O)N1CCC1c1ccc(F)cc1 (centres undefined)	7.46%
CNc1nc(C)c(C(=O)N2CCCCC2CCc2ccccc2)s1 (centres undefined)	2.24%
Cn1cc(Cl)c(C(=O)N2CCCN(C3Cc4ccccc4C3)CC2)n1	-4.86%
CC(C)n1cnnc1Cn1c(=O)ccc2ccccc21	5.62%

SMILES	cytotoxicity at 10 µM
COCCc1noc(CN2CCC3(CCCO3)CCC2=O)n1 (centres undefined)	5.35%
Cc1cccnc1CC(C)N(C)C(=O)c1ccoc1C (centres undefined)	-12.6%
COCCN1CCC(CN(CC2CCCO2)C(=O)CCNC(C)=O)CC1 (centres undefined)	-5.99%
Cc1ccc(C(=O)N2CCN(S(C)(=O)=O)CC2)cc1N1CCNC1=O	-5.07%
COCCN(C)C[C@@H]1CN(C(=O)c2ccoc2)C[C@@H]1CO	-18.4%
COCCCNC(=O)CN(C)C1CCCN(c2cccnn2)C1 (centres undefined)	-2.51%
Cc1ccsc1CNC(=O)N(C)Cc1cnn(C)c1	-6.25%
CN1CCOC(CN(C(=O)CCCn2cccn2)c2nccs2)C1 (centres undefined)	-22.7%
CN1CC(C(=O)Nc2ccc(OCC(F)(F)C(F)F)nc2)CC1=O (centres undefined)	-8.64%
CC(C)(C(N)=O)N1CCN(C(=O)c2ccn(-c3cccc(Cl)c3)n2)CC1	-13.3%
Cc1cnn(CC(=O)N2CCCN(c3ncccc3C#N)CC2)c1	-4.37%
O=C(NCCOC1CCCCC1)c1ccc(-c2ccco2)[nH]c1=O	-8.08%
CN(Cc1cccc(F)c1)C(=O)CN1CCOC(Cn2cccn2)C1 (centres undefined)	-8.21%
CN(Cc1ccco1)C(=O)CN1CCCCC1Cn1cccn1 (centres undefined)	2.91%
COCCNc1cc(C2CCCNC2)ccn1 (centres undefined)	-7.17%
O=C(c1ncccn1)N1C[C@H]2CCC[C@@]2(COc2ccccn2)C1	5.29%
c1cnc(N2CCC3(COCCN(CC4CCOCC4)C3)C2)nc1 (centres undefined)	-1.56%
CC(C)CN1CCc2c(CN(C)Cc3ccco3)cncc2C1	8.1%
CN1[C@@H](C(=O)NCC2CC2)C[C@H]2CN(Cc3ccsc3)C[C@H]21	-0.213%
CN1C(=O)[C@@H]2CC[C@H]1CN(c1ncnc3ccsc13)C2	0.636%
CNc1nc2cn(Cc3ccc(Cl)cc3)c(=O)c-2c[nH]1	8.93%
